According to ChEMBL document CHEMBL1138580, “Natural polyprenylated benzophenones inhibiting cysteine and serine proteases” (Eur J Med Chem, 2009):
Calls of active or inactive are those of the source. No cut-off for these calls is given here.

Assays:
Papain = molecular target: T1, Papain (Carica papaya, UniProt P00784); assay: Inhibition of Carica papaya papain by spectrofluorimetry
T1 sequence (P00784 whole entry): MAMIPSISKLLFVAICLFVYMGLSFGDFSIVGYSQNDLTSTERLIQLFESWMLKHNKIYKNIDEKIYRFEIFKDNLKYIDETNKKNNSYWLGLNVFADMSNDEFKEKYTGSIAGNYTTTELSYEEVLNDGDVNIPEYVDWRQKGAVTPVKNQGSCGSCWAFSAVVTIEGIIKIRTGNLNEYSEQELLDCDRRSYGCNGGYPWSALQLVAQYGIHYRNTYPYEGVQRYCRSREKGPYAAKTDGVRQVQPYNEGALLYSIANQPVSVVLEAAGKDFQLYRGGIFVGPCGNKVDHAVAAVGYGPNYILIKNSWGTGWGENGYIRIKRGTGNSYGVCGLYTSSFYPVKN
In short: (§1)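 Enzyme (papain and CatB DTT 10 mM-activated; trypsin not) incubated 5 min at 25 °C with DMSO-dissolved inhibitor, five concentrations; Z-FR-AMC started reaction, AMC ex 380/em 460 nm. Papain: phosphate 50 mM pH 6.8, EDTA 1.0 mM, 7.8 nM. CatB: Tris–HCl 50 mM pH 7.5, EDTA 5 mM, 1.0 nM. Trypsin: Tris–HCl pH 7.5, CaCl2 10 mM, 56.1 nM. IC50 from time-course dose–response; triplicate.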

[1] = Inhibition of trypsin by spectrofluorimetry
Cathepsin B = Cathepsin B (Homo sapiens, UniProt P07858); assay: Inhibition of cathepsin B by spectrofluorimetry; in short: as §1
Papain (Carica papaya) [2] = molecular target: T2, Papain (Carica papaya) (UniProt P00784); assay: Inhibition of Carica papaya papain at 50 uM preincubated for 5 mins before addition of increasing concentration of substrate Z-FR-AMC
T2 sequence (whole entry): T1 sequence (P00784 whole entry)

[3] = Inhibition of trypsin at 50 uM preincubated for 5 mins before addition of increasing concentration of substrate Z-FR-AMC
Papain (Carica papaya) [4] = molecular target: T2, Papain (Carica papaya); assay: Inhibition of Carica papaya papain at 50 uM preincubated before DTT addition by fluorescence measurement
Papain (Carica papaya) [5] = molecular target: T2, Papain (Carica papaya); settings: 0.2 uM
Papain (Carica papaya) [6] = molecular target: T2, Papain (Carica papaya); settings: 0.5 uM
Papain (Carica papaya) [7] = molecular target: T2, Papain (Carica papaya); assay: Inhibition of Carica papaya papain assessed as residual enzyme activity at 9 uM after 30 mins
[8] = Inhibition of trypsin assessed as residual enzyme activity at 10 uM after 30 mins
Cathepsin G = molecular target: T3, Cathepsin G (Homo sapiens, UniProt P08311); assay: Inhibition of cathepsin G by spectrofluorimetry
T3 sequence (P08311 whole entry): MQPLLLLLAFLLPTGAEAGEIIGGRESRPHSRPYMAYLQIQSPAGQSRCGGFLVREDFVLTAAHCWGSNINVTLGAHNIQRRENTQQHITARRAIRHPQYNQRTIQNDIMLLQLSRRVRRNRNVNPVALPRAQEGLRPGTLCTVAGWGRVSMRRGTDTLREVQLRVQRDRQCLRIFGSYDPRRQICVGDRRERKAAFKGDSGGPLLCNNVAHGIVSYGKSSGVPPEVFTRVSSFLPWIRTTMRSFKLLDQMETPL

Row | IC50 (Papain) | IC50 [1] | IC50 (Cathepsin B) | inhibition (Papain (Carica papaya) [2]) | inhibition [3] | inhibition (Papain (Carica papaya) [4]) | inhibition (Papain (Carica papaya) [5]) | inhibition (Papain (Carica papaya) [6]) | inhibition (Papain (Carica papaya) [7]) | inhibition [8] | IC50 (Cathepsin G) | SMILES
1 | 693 µM | 301 µM | 198 µM | inactive | inactive | inactive | – | – | – | – | – | O=C(c1ccccc1O)c1ccc(O)cc1O
2 | 131 µM | 104 µM | 103 µM | inactive | inactive | inactive | – | – | Active | Active | – | CC(C)=CC[C@H]1C[C@@]2(CC=C(C)C)C(=O)C(C(=O)c3ccccc3)=C(O)[C@H](C2=O)C1(C)C [GARCINIAPHENONE]

The next lines start with the compound.

Row | SMILES | IC50 (Papain) | IC50 [1] | IC50 (Cathepsin B) | inhibition (Papain (Carica papaya) [2]) | inhibition [3] | inhibition (Papain (Carica papaya) [4]) | inhibition (Papain (Carica papaya) [5]) | inhibition (Papain (Carica papaya) [6]) | inhibition (Papain (Carica papaya) [7]) | inhibition [8] | IC50 (Cathepsin G)
3 | O=C(c1ccccc1)c1ccccc1 [BENZOPHENONE] | 3460 µM | 3470 µM | 289 µM | inactive | inactive | inactive | – | – | – | – | –
4 | CC(C)C[C@H](NC(=O)[C@H]1O[C@@H]1C(=O)O)C(=O)NCCCCN=C(N)N [E-64] | 0.047 µM | – | – | – | – | – | Active | Active | – | – | –
5 | CC(C)=CCC[C@]1(C)[C@@H](CC=C(C)C)C[C@]2(CC=C(C)C)C(=O)[C@@]1(CC=C(C)C)C(=O)C(C(=O)c1ccc(O)c(O)c1)=C2O [GUTTIFERONE A] | 1.9 µM | – | 2.1 µM | Active | – | Active | – | – | Active | – | 2.7 µM
6 | CC(=O)N[C@@H](CC(C)C)C(=O)N[C@@H](CC(C)C)C(=O)N[C@H](C=O)CCCNC(=N)N [LEUPEPTIN] | – | – | 0.047 µM | – | – | – | – | – | – | – | –
